Experimental data as given in ChEMBL document CHEMBL1177650, “Synthesis, structural elucidation and in vitro antiparasitic activity against Trypanosoma cruzi and Leishmania chagasi parasites of novel tetrahydro-1-benzazepine derivatives” (Bioorg Med Chem, 2010).

Key:
[1] = Selectivity index, CC50 for human THP1 cells to IC50 for Leishmania chagasi MHOM/BR/74/PP75 amastigotes; type: functional, THP-1
How it was run: (§1)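 Selectivity index computed as CC50 in THP-1 cells divided by IC50 against the L. chagasi stage named in the line.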

[2] = Cytotoxicity against human THP1 cells after 72 hrs by MTT assay; type: cell-based; details: THP-1 cells
How it was run: (§2)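 Vero or transformed THP-1 cells incubated with compound (0.3–300 μM) 72 h at 37 °C, 5% CO2; untreated controls. MTT read-out, formazan OD at 580 nm; % cytotoxicity = 100 × (OD control − OD treated)/OD control. CC50/CC90 by sigmoidal regression; triplicates, repeated twice. DMSO stocks 100× concentrated, diluted in medium.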

[3] = tested on: Trypanosoma cruzi; test: Antitrypanosomal activity against Trypanosoma cruzi 320I01 epimastigotes after 72 hrs by haemocytometry; type: functional, organism-based; details: 320I01, 72 h
How it was run: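 Late-phase T. cruzi epimastigotes cultured in LIT medium with hiFCS at 28 °C; threefold serial dilutions (0.3–100 μM) for 72 h at 28 °C, untreated controls. Parasites counted in a haemocytometer; IC50/IC90 by sigmoidal regression; each concentration in triplicate, two experiments.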

[4] = Selectivity index, CC50 for african green monkey Vero cells to IC50 for Trypanosoma cruzi 320I01 epimastigote; type: functional
How it was run: (§3)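 Selectivity index computed as CC50 in Vero cells divided by IC50 against the T. cruzi stage named in the line.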

[5] = Cytotoxicity against african green monkey Vero cells after 72 hrs by MTT assay; type: cell-based; details: chlorocebus sabaeus; how it was run: as §2
[6] = Selectivity index, CC50 for human THP1 cells to IC50 for Leishmania chagasi MHOM/BR/74/PP75 promastigotes; type: functional, THP-1; how it was run: as §1
[7] = tested on: Leishmania chagasi; test: Antileishmanial activity against Leishmania chagasi MHOM/BR/74/PP75 promastigotes after 72 hrs by haemocytometry; type: functional, organism-based; details: MHOM/BR/74/PP75, 72 h
How it was run: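 Late-phase L. chagasi promastigotes, grown at 28 °C in RPMI 1640 with hemin, HEPES and 10% hiSBF, exposed to threefold serial dilutions (0.3–100 μM) for 72 h at 28 °C; untreated controls. Growth inhibition from haemocytometer counts; IC50/IC90 by sigmoidal regression; triplicates, repeated twice.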

[8] = Selectivity index, CC50 for african green monkey Vero cells to IC50 for Trypanosoma cruzi 320I01 amastigotes; type: functional; how it was run: as §3
[9] = tested on: Leishmania chagasi; test: Antileishmanial activity against Leishmania chagasi MHOM/BR/74/PP75 amastigotes infected in human THP1 cells after 5 days by Giemsa staining; type: functional, organism-based; details: MHOM/BR/74/PP75, THP-1, 120 h
How it was run: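 THP-1 cells (RPMI, 5% hiSBF, 37 °C, 5% CO2) transformed, then infected 24 h with late-phase L. chagasi promastigotes at parasite:cell 10:1. Treated with compound dilutions (top 100 μM) 5 days at 37 °C, 5% CO2, medium changed once after 3 days. Infected cells counted per 300 cells on methanol-fixed Giemsa slides; IC50/IC90 by sigmoidal regression; triplicates, repeated twice.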

[10] = tested on: Trypanosoma cruzi; test: Antitrypanosomal activity against Trypanosoma cruzi 320I01 amastigotes infected in african green monkey Vero cells after 5 days by Giemsa staining; type: functional, organism-based; details: 320I01, Vero, 120 h
How it was run: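 Vero cells (RPMI, 5% hiSBF, 37 °C, 5% CO2) infected 24 h with tissue-derived T. cruzi trypomastigotes at parasite:cell 10:1. Compound dilutions (top 100 μM) applied 5 days at 37 °C, 5% CO2, medium changed once at day 3. Infected cells scored per 300 cells on methanol-fixed Giemsa preparations; IC50/IC90 by sigmoidal regression; triplicates, two experiments.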

SMILES	Selectivity Index [1]	CC50 at 72 h [2] [µM]	CC90 at 72 h [2] [µM]	IC50 [3] [µM]	IC90 [3] [µM]	Selectivity Index [4]	CC50 at 72 h [5] [µM]	CC90 at 72 h [5] [µM]	Selectivity Index [6]	IC50 [7] [µM]	IC90 [7] [µM]	Selectivity Index [8]	IC50 [9] [µM]	IC90 [9] [µM]	IC50 [10] [µM]	IC90 [10] [µM]
O[C@@H]1Cc2ccccc2N[C@H](c2cccc(Cl)c2)C1 (relative stereo)	>1	167	> 300	19.6	> 100	15.05	295	> 300	4.04	41.2	47	>3	> 100	> 100	> 100	> 100
O[C@@H]1Cc2cc(Br)ccc2N[C@H](c2ccccc2)C1 (relative stereo)	>1	185	> 300	15.7	57.4	2.68	42.1	> 300	4.1	45	> 100	0.43	97.7	> 100	97.8	99.4
Clc1cccc(Cl)c1[C@@H]1C[C@@H]2Cc3ccccc3N1O2 (relative stereo)	>3	> 300	> 300	> 100	> 100	>3	> 300	> 300	>3	> 100	> 100	>3	> 100	> 100	> 100	> 100
Fc1cccc(Cl)c1[C@@H]1C[C@@H]2Cc3ccccc3N1O2 (relative stereo)	>3	> 300	> 300	17.7	> 100	>17	> 300	> 300	>3	> 100	> 100	>3	> 100	> 100	> 100	> 100
O[C@@H]1Cc2cc(Cl)ccc2N[C@H](c2ccccc2)C1 (relative stereo)	>1	188	> 300	49.6	> 100	3.85	191	> 300	8.5	22.1	90.6	>2	> 100	> 100	> 100	> 100
O[C@@H]1Cc2cc(F)ccc2N[C@H](c2ccccc2)C1 (relative stereo)	>3	> 300	> 300	12.4	> 100	>24	> 300	> 300	>3	> 100	> 100	>3	> 100	> 100	> 100	> 100
Clc1ccc2c(c1)C[C@H]1C[C@@H](c3c(Cl)cccc3Cl)N2O1 (relative stereo)	>3	> 295	> 295	> 100	> 100	>0.56	57	> 295	4.15	71	> 100	>0.58	> 98.2	> 98.2	> 98.2	> 98.2
Fc1cccc(Cl)c1[C@@H]1C[C@@H]2Cc3cc(Cl)ccc3N1O2 (relative stereo)	>3	> 300	> 300	48.1	> 100	>6	> 300	> 300	>3	> 100	> 100	>3	> 100	> 100	> 100	> 100
O[C@@H]1Cc2ccccc2N[C@H](c2ccccc2)C1 (relative stereo)	>3	> 300	> 300	31.8	> 100	>9	> 300	> 300	>3	> 100	> 100	>3	> 100	> 100	> 100	> 100
O[C@@H]1Cc2cc(OC(F)(F)F)ccc2N[C@H](c2ccccc2)C1 (relative stereo)	>1	104	> 300	26.6	60.4	4.64	124	263	2.92	35.5	43.2	>1	> 100	> 100	> 100	> 100
Cc1cccc([C@@H]2C[C@H](O)Cc3ccccc3N2)c1 (relative stereo)	>1	176	> 300	15.6	54.9	>19	> 300	> 300	>1	> 100	> 100	>3	> 100	> 100	98	> 100
O[C@@H]1Cc2ccccc2N[C@H](c2ccc(Cl)cc2)C1 (relative stereo)	>1	114	> 300	65.4	> 100	>4	> 300	> 300	1.68	67.9	> 100	>7	> 100	> 100	41.8	> 100
O[C@@H]1Cc2ccccc2N[C@H](c2ccc(F)cc2)C1 (relative stereo)	>3	> 300	> 300	26.4	57.6	>11	> 300	> 300	>3	> 100	> 100	>3	> 100	> 100	> 100	> 100
COc1cccc([C@@H]2C[C@H](O)Cc3ccccc3N2)c1 (relative stereo)	>3	> 300	> 300	30.1	70.2	>10	> 300	> 300	>3	97.1	> 100	>3	> 100	> 100	> 100	> 100
